Assay results taken from article PMC8600527 (ACS Omega, 2021).

Columns and labels:
[1] = system: carrageenan-induced paw edema; assay: Carrageenan-induced paw edema in mice; format: in vivo, Balb/c mice; details: 1 mg/kg; paw volume 0 h vs 10 h
Procedure, shortened: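 Female Balb/c mice were fasted overnight and dosed orally with test compound at 1, 2 or 5 mg/kg (n = 5 per group). 1% carrageenan in PBS was injected subplantar into the left hind paw. Paw volume was read by plethysmometer at 1, 3, 6, 8 and 10 h. % inhibition was calculated from edema volume in control vs treated groups.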

macrophage phagocytosis = assay: Macrophage phagocytosis by the carbon clearance method; format: in vivo, Balb/C mice (Mus musculus); details: mice, 1 mg/kg
Procedure, shortened: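 Mice received saline, test compound (1, 2, 5 mg/kg) or dexamethasone (1 mg/kg) as reference. On day 6, carbon ink suspension was injected via the tail vein. Retro-orbital blood was taken at 0 and 30 min, lysed in 0.1% sodium carbonate, and read at 675 nm. Phagocytic index was derived from OD change between the two times (n = 5).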

C[C@@H]1C[C@H]2[C@@H]3CCC4=CC(=O)C=C[C@]4(C)[C@@]3(F)[C@@H](O)C[C@]2(C)[C@@]1(O)C(=O)CO [dexamethasone]
percentage inhibition of paw edema [1]: 88.5%
phagocytic index (macrophage phagocytosis): 0.038 ± 0.002
